Measured values: PubChem BioAssay AID743256 (The Scripps Research Institute Molecular Screening Center, 2014)
About 1,300 (45%) of roughly 2,900 compounds were called active. So high a share suggests a set chosen from earlier hits. A selection follows. A number with no mark means an inactive call.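 Rule for the calls: active = mean inhibition over the triplicate runs exceeds the activity threshold set in the earlier primary screen (cut at about 20% in these data); inactive = the rest.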

The molecules below were run against Disintegrin and metalloproteinase domain-containing protein 10 (Homo sapiens) (UniProt O14672) (assay: blockers of ADAM10 peptide cleavage – biochemical, FRET, human ADAM10, counter-screen for ADAM17 exosite inhibitor project (AID 743256;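 note: 0% = DMSO wells and 100% = marimastat wells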)). Details: recombinant ADAM10, EDANS/DABCYL FRET peptide cleavage, 3 h; at 6.95 µM; active compounds read high.
Chain of Disintegrin and metalloproteinase domain-containing protein 10 (Homo sapiens) (O14672 214-748 limits assumed): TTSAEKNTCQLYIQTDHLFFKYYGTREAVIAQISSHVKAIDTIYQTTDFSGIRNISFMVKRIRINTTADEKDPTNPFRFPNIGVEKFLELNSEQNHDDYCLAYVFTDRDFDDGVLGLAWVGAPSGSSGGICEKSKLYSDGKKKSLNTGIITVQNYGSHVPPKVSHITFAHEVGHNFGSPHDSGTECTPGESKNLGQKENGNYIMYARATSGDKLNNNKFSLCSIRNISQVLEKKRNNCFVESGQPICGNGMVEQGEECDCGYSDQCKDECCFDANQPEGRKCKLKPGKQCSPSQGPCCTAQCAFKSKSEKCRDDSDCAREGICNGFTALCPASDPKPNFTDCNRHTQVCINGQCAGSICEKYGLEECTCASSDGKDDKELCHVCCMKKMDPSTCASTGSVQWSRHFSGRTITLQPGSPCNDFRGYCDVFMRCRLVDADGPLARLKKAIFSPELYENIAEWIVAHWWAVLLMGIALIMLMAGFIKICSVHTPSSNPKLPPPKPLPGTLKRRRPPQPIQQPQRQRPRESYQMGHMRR
In short: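 Test system: human ADAM10 metalloprotease enzyme in a cell-free biochemical assay. Reagent: DM2 FRET peptide substrate. Timing: 30 min preincubation and 3 h reaction at 25 °C. Read-out basis: percent inhibition scaled between DMSO and marimastat control wells. Control set: 1 µM marimastat (high) and DMSO (low). Detection: FRET fluorescence readout.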

Row | SMILES | inhibition
1 | CS(=O)(=O)Nc1cccc(C2=NN(S(=O)(=O)c3ccccc3)C(c3cccs3)C2)c1 (stereo not given) | 11.9%
2 | Cc1sc2nc(SCC(=O)c3ccc(O)c(O)c3)n(Cc3ccco3)c(=O)c2c1C | 16.8%
3 | C=CCC[C@@H](Cc1ccc(F)cc1)C(=O)OC[C@H](Cc1c[nH]c2ccccc12)NC(=O)[C@@H](CC=C)CC(=O)N(CCO)Cc1ccccc1 | 35.2% (active)
4 | Cc1ccc(OCCOCCOc2ccc(Br)cc2/C=N\NC(=O)c2ccncc2)cc1 | 13.6%
5 | O=C(Nn1c(SCc2ccc([N+](=O)[O-])cc2)nc2ccccc2c1=O)c1ccc(F)cc1 | 30.6% (active)
6 | O=C(c1ccccc1)N1CCN(c2ccc([N+](=O)[O-])c(NCc3ccco3)c2)CC1 | 14.8%
7 | O=C1[C@H]2[C@@H](c3ccc(C(F)(F)F)cc3)N[C@]3(CCCN(Cc4ccc(Br)cc4)C3=O)[C@H]2C(=O)N1Cc1ccccc1 | 32.2% (active)
8 | COCCNC(=O)C(c1ccc(C)o1)N(Cc1ccccc1)C(=O)Cn1nnc2ccccc21 (stereo not given) | -7.67%
9 | Cn1nc(C(F)(F)F)c2cc(NC(=O)OCC(C)(C)C)sc21 | 13%
10 | Cc1cc(C)cc(NS(=O)(=O)c2ccc(Oc3ncc(C(F)(F)F)cc3Cl)cc2)c1 | 39% (active)
11 | COc1ccc(Cn2cc(CN3CCS(=O)(=O)N(Cc4ccc(-c5cccc(Cl)c5)cc4)C(C)C3=O)nn2)cc1 (stereo not given) | 18%
12 | CCCN(CC(=O)NC(=O)NC1CCCCC1)CC(=O)Nc1cc(Cl)ccc1Cl | 43.7% (active)
13 | CC(C)(C)OC(=O)N1CCC(NC(=O)c2[nH]cnc2C(=O)N[C@@H](Cc2ccccc2)C(=O)OCc2ccccc2)CC1 | 35.8% (active)
14 | CC(C)C(=O)Nc1cccc(NC(=S)NC(=O)C(c2ccccc2)c2ccccc2)c1 | 31.3% (active)
15 | COC(=O)N(C)C[C@@H]1OCc2cnnn2CCCC(=O)N([C@@H](C)CO)C[C@@H]1C | -8.98%
16 | O=C(COC(=O)c1ccccc1)Nc1ccccc1Sc1ccccc1 | 20.3% (active)
17 | Cc1nnc(SCC(=O)Nn2cnnc2)s1 | -7.63%
18 | CCOc1ccc(OCC)c(-c2c(=O)n(OCc3ccc(Cl)cc3)c3ccccc3[n+]2[O-])c1 | -2.21%
19 | COc1ccc(C(N)c2csc(NC(=O)Nc3cccc(C(F)(F)F)c3)n2)cc1 (stereo not given) | 14.4%
20 | CC(C)(C)c1ccc(S(=O)(=O)NCC2CCN(C(=O)C(=O)c3cc4ccccc4o3)CC2)cc1 | 24.1% (active)
21 | CCOc1ccccc1CNS(=O)(=O)c1cc(-c2cc(C)no2)ccc1C | 1.34%
22 | C=CCC[C@@H](Cc1ccc(F)cc1)C(=O)O[C@H](CNC(=O)[C@H](CC=C)CC(=O)N(CCO)Cc1ccccc1)c1ccccc1 | 45.3% (active)
23 | CC[C@@]12C(=O)N(c3ccccc3)C(=O)N1[C@H](c1ccc(Br)cc1)[C@@H]1C(=O)N(C(C)(C)C)C(=O)[C@@H]12 | 6.71%
24 | O=C(Nc1ccc(C(=O)NCc2ccccc2Cl)cc1)C1=CSCCO1 | 9.95%
25 | Cc1cc(C)cc(NC(=S)NCCc2c[nH]c3ccccc23)c1 | 14%
26 | Cc1ccc(S(=O)(=O)N2CCN(C(=O)COC(=O)c3c(C)cc(C)cc3C)CC2)c(C)c1 | 18.9%
27 | Cc1onc(C(=O)NN)c1-c1csc(COc2ccccc2)n1 | -5.47%

Row | SMILES | inhibition
28 | Cc1ccc(C(=O)Nc2ccc(C)c(S(=O)(=O)N(C)C)c2)s1 | 19.2%
29 | CC(C)Oc1cc(F)ccc1-c1cc(C(=O)Nc2cccc(Cl)c2)[nH]n1 | 25.8% (active)
30 | COc1ccc([C@@H]2[C@@H]3C(=O)N(C(C)(C)C)C(=O)[C@@H]3[C@]3(Cc4ccccc4)C(=O)N(c4cccc(Br)c4)C(=O)N23)cc1 | 28.6% (active)
31 | COc1cccc(/C=N/NC(=O)c2cccc([N+](=O)[O-])c2)c1OS(=O)(=O)c1ccc(C)cc1 | 27.1% (active)
32 | COc1ccc(S(=O)(=O)N2CCN(C(C)C(=O)Nc3ccc(C(C)C)cc3)CC2)cc1 (stereo not given) | 20.5% (active)
33 | O=C(CSCc1ccc(Br)cc1)Nc1ccc(S(=O)(=O)N2CCCCCC2)cc1 | 23% (active)
34 | O=C1/C(=C\c2ccsc2)NC(=S)N1c1ccccc1 | 10.1%
35 | C=CC(COCc1ccccc1)N(CC(=O)OC)S(=O)(=O)c1cc(Br)ccc1OC (stereo not given) | 13.2%
36 | CCOC(=O)c1cccc(NC(=O)CN(C)S(=O)(=O)c2ccc(-c3cocn3)s2)c1 | 4.04%
37 | CN(C(=O)c1cccc(NC(=O)Cc2cccc([N+](=O)[O-])c2)c1)C1CCCCC1 | 19.9% (active)
38 | CCOc1ccc(Nc2nc(Cc3nnc(SCC(=O)c4ccc(C)cc4)o3)cs2)cc1 | 17.9%
39 | COc1cc(C2CC(=O)N3CN(Cc4ccccc4)CSC3=C2C#N)ccc1OCc1ccccc1 (stereo not given) | 26.5% (active)
40 | COc1ccc(C(=O)Nc2ccc(C3(C#N)CCCC3)cc2)cc1OC | -1.52%
41 | COc1ccc(CC(N)c2csc(NC(=O)NC(c3ccccc3)c3ccccc3)n2)cc1 (stereo not given) | 5.76%
42 | O=C(OCc1ccc(-c2ccccc2)cc1)c1cccc(O)c1 | 22.9% (active)
43 | Cc1ccc(-n2c(COc3ccccc3)nnc2SCC(=O)Nc2ccc3c(c2)OCCO3)cc1 | 25.8% (active)
44 | COc1ccc(C(CNC(=O)c2cc(S(=O)(=O)Nc3cccc(C)c3)ccc2C)N2CCCC2)cc1 (stereo not given) | 6.83%
45 | COc1cccc(CNc2nc(C(F)(F)F)nc3ccccc23)c1 | 8.29%
46 | O=C(CN1CCN(c2nc(-c3ccccc3)cs2)CC1)NCc1ccc2c(c1)OCO2 | 24.1% (active)
47 | COc1ccc(C(=O)C2CCCN(S(=O)(=O)c3cccc(C)c3)C2)c(C)c1 (stereo not given) | 11.7%
48 | COc1cc(NC(=O)CCS(=O)(=O)c2ccc3c(c2)oc(=O)n3C)cc(OC)c1 | 11.3%
49 | O=C(Cc1ncc(C(F)(F)F)cc1Cl)Nc1cccc(Br)c1 | 6.87%
50 | CCc1cccc(NC(=O)COC(=O)C2CCN(c3ccc(C(F)(F)F)cn3)CC2)c1 | 25.6% (active)
51 | O=C(CSc1nnc(Nc2ccccc2)s1)Nc1cccnc1Cl | 10.6%
52 | O=C1NC(=O)C(c2ccc(Cl)cc2)N1 (stereo not given) | 6.62%
53 | COc1ccc(CC(=O)c2ccc(O)cc2O)cc1OC | 6.86%
54 | CC(=O)Nc1ccc(S(=O)(=O)N2CCN(CCCOc3cc(C)ccc3C)CC2)cc1 | 12.4%

Row | SMILES | inhibition
55 | COc1cccc(NC(=O)C2C(c3ccccc3)C2(Cl)Cl)c1 (stereo not given) | 34.2% (active)
56 | Clc1ccc(C(Cn2ccnc2)OCc2ccsc2Cl)c(Cl)c1 (stereo not given) | 22.7% (active)
57 | Cc1cc(NC(=O)CN2C(=O)NC(CC(C)C)C2=O)no1 (stereo not given) | 26.2% (active)
58 | O=C(CC1SC(=Nc2ccccc2)N(Cc2ccccn2)C1=O)Nc1cccc(Cl)c1 (stereo not given) | 35% (active)
59 | COC(C(=O)Nc1ccc(S(=O)(=O)Nc2ccc(C)c(C)c2)cc1)c1ccccc1 (stereo not given) | 29.4% (active)
60 | CCCCCC(=O)N1C[C@H](O)[C@@H](n2cc(COC(=O)c3ccccc3)nn2)C[C@@H]1c1ccc(C)cc1 | 22.1% (active)
61 | C[C@@H]1CN([C@H](C)CO)C(=O)c2cc(-c3ccc(F)cc3)cnc2O[C@H]1CN(C)C(=O)c1ccc(F)cc1 | 12.7%
62 | COc1ccc(Cl)cc1NC(=O)COC(=O)C(CC(C)C)N1C(=O)C2CC=CCC2C1=O (stereo not given) | 17.9%
63 | O=C(C[C@H]1C(=O)N(c2ccc(F)c(F)c2)C[C@@H]1Cc1ccccc1)Nc1ccccc1 | 26.5% (active)
64 | CC(C)(C)N1C(=O)[C@H]2[C@@H](c3ccc(Br)cc3)N3C(=O)N(c4cccc(Cl)c4)C(=O)[C@@]3(C)[C@H]2C1=O | 22.2% (active)
65 | O=C(COc1ccc(Cl)cc1)N1CCN(c2cccc(C(F)(F)F)c2)CC1 | 18.6%
66 | C=CC[C@H](CC(=O)N(CCO)Cc1ccccc1)C(=O)N[C@@H](COC(=O)[C@@H](CC=C)Cc1ccc(F)cc1)Cc1ccccc1 | 25.1% (active)
67 | CCn1c(Cc2cccs2)nnc1SCC(=O)c1ccc(C)cc1 | 2.71%
68 | Cn1c(=O)c2c(nc(N/N=C/c3cccs3)n2Cc2ccc(Br)cc2)n(C)c1=O | -80.2%
69 | COc1ccc(S(=O)(=O)Nc2ccc(O)c(Sc3nc4ccccc4s3)c2)cc1 | 20.5% (active)
70 | S=C(NCc1ccc(Cl)cc1)NC12CC3CC(CC(C3)C1)C2 | 22.6% (active)
71 | NNC(=O)C1CCCn2c1nc1sc3c(c1c2=O)CCCC3 (stereo not given) | -9.79%
72 | CCOC(=O)c1c(Cc2ccc(Cl)cc2)c[nH]c1C | 19.5%
73 | NS(=O)(=O)c1ccc(NC(=O)COC(=O)C2(c3ccc(F)cc3)CCCC2)cc1 | 24.3% (active)
74 | FC(F)(F)Oc1ccccc1C(c1nnnn1C1CCCCC1)N1CCN(C/C=C/c2ccccc2)CC1 (stereo not given) | 17.1%
75 | O=C(CSc1nc(Nc2ccccc2)nc(N2CCOCC2)n1)Nc1cc(Cl)ccc1O | 33.4% (active)
76 | C=C(C)COc1ccc(-c2n[nH]c(C)c2-c2ccccc2)c(O)c1 | 40.8% (active)
77 | O=C(Cc1ccc(Cl)c(Cl)c1)Nc1ccc(SC(F)F)cc1 | 43.3% (active)
78 | CCOc1ccc(N2C(=O)CC(N(CCc3ccc(OC)c(OC)c3)C(=S)Nc3ccccc3)C2=O)cc1 (stereo not given) | 4.08%
79 | COc1ccc(S(=O)(=O)N2CCCCC2)cc1Br | 10.7%
80 | CCN1C(=O)C(CC(=O)Nc2cc(C)ccc2C)SC1=Nc1ccc(S(N)(=O)=O)cc1 (stereo not given) | 5.34%
